Each structure is given as a SMILES string.

The series in a line: Toxicity liver stage against HepG2, at 10uM. The series is classed as cell-based. Further details: test concentration 10 uM, cell line HepG2-A16-CD81EGFP. The settings on record: human, HepG2-A16-CD81EGFP cells; read-out: INHIBITION
An outline of the steps:
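Uninfected HepG2-A16-CD81EGFP cells, 3 × 10^3 per well, 1536-well, plated on prespotted compound at 10 μM final, parasite-free screening media added to match infected plates; puromycin 10 μM positive, DMSO 0.5% negative; run in parallel with 48 h PbLuc assay at 37 °C, 5% CO2; viability by CellTiter-Glo luminescence, normalized to controls.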
In the case of `O=S(=O)(NCc1cn2ccccc2n1)N1CCOCC1`, the cytotoxicity at 10 µM worked out at 2.69%.
Turning to `COc1ccc(CNC[C@H]2COCc3nc4cc(F)ccc4n32)cc1`, the cytotoxicity at 10 µM worked out at 1.52%.
As for `COCCn1ccc(=O)c(OCC(=O)Nc2ccc(OC)c(Cl)c2)c1C`, the cytotoxicity at 10 µM is 5.36%.
Turning to `O=c1n(Cc2cccc(C(F)(F)F)c2)nc2ncccn12`, the cytotoxicity at 10 µM was -8.64%.
As to `C1CN(c2nc3c(c(NC4CC4)n2)CN(CC2CCOC2)CC3)CCO1` (configuration not stated), the cytotoxicity at 10 µM is -2.22%.
The value for `CC(=O)N1CCC2(CC1)C(=O)N(c1cccnc1)c1ccc(F)cc12` was 10.6%; that for `O=C1[C@@H]2CCN(CC3CCOCC3)C[C@@H]2OCCN1c1ccccc1` was -5.21%; that for `CC(C)C(=O)N1CC[C@@H]2CN(Cc3ccncc3)S(=O)(=O)[C@@H]2CC1` was 5.38%.
For `COCCO[C@H]1CCN(c2cc(OC)ncn2)[C@H]1Cc1ccncc1`, the cytotoxicity at 10 µM is -146%.
Turning to `CCOC(=O)C1CN(S(=O)(=O)CC)Cc2ncn(CC)c21` (configuration not stated), the cytotoxicity at 10 µM stood at 6.83%.
The result for `CN1CCN(C(=O)c2n[nH]c3c2CCN(Cc2nccs2)C3)CC1` reads -143%; that for `Cc1nccc([C@@H]2C[C@@H]3CCN(S(=O)(=O)C4CC4)C[C@H]3O2)n1`, -5.9%; that for `COC(=O)CCC(=O)N1CCC2(CN(Cc3cccc(F)c3)C2)C1`, 4.6%.
`O=C1NCC[C@]12CN(Cc1ccoc1)C[C@H]2c1ccccc1`: the cytotoxicity at 10 µM came to 4.55%.
Take `Cc1c(Br)c(C(=O)NC(C)c2ccccc2)nn1C` (configuration not stated): the cytotoxicity at 10 µM is -4.34%.
The value for `CCn1nc(C)c2nc(C(C)C)nc(N3CCOCC3)c21` was 2.88%; that for `N#Cc1ccc(C2CC(=O)Nc3c(C(=O)O)nsc32)cc1` (configuration not stated) was 3.02%.
The value for `O=C1Nc2ccccc2CC12CCCN2Cc1ccc(F)cc1` (configuration not stated) was 10.5%; that for `CC(C)(C)c1nc(CN(CCO)Cc2cc(Br)ccc2F)no1` was 8.52%; that for `CS(=O)(=O)Cc1ccc(OCc2ccc(F)cc2)cc1` was 22.9%.
On to `CCCn1cc(C(=O)NCCS(N)(=O)=O)c2ccccc21`, for which the cytotoxicity at 10 µM was 5.15%.
The value for `Cc1cc(C)cc(C(=O)NCCS(=O)(=O)N2CCSCC2)c1` was -12.5%.
`Cc1nn(C)c(C)c1C(C)NCc1ccc(OC(C)C)cc1` (configuration not stated): the cytotoxicity at 10 µM was 15.3%.
The result for `NC(=O)c1cnc(NC2CCN(C(=O)C3CC3)CC2)c(Cl)c1` reads -14.2%; that for `COC(=O)c1ccc(Cn2nc(C)cc2C)c(F)c1`, 4.11%; that for `Cc1nsc(N2CCCN(C(=O)NCc3cccnc3)CC2)n1`, -0.555%.
Take `OCCOc1ccc(NCc2cccc3cccnc23)cn1`: the cytotoxicity at 10 µM was -3.24%.
`N#Cc1ccc(SCCOCCO)c(F)c1`: the cytotoxicity at 10 µM amounted to 0.513%.
The result for `CC(C)N(Cc1ccccc1)Cc1nnsc1Cl` reads -9.44%; that for `CC(C)C(=O)NC1CCN(c2cccc(OC(F)(F)F)c2)C1=O` (configuration not stated), -4.13%; that for `CCN1CCN(c2ccc(F)cc2C(C)NCc2nc(C)no2)CC1` (configuration not stated), -17.9%.
As for `CC(NC(=O)N(C)Cc1ccc2c(c1)OCO2)c1nncn1C` (configuration not stated), the cytotoxicity at 10 µM was -1.31%.
Turning to `CCn1cc(C(=O)Nc2ccc(C)cc2C(=O)OC)cn1`, the cytotoxicity at 10 µM stood at 5.47%.
For `CC(C)c1nnc(NC(=O)c2cccc(OCC(F)(F)F)n2)[nH]1`, the cytotoxicity at 10 µM is -1.26%.
The value for `CN(Cc1nnnn1C1CC1)c1cccc2ccccc12` was 8.38%; that for `CC1(C)Oc2ccc(NC(=O)c3ccc(=O)[nH]n3)cc2O1` was 10.1%.
Consider `CC(O)CN1CCC(CN(C)C(=O)NC2CC2)CC1` (configuration not stated), for which the cytotoxicity at 10 µM was 5.55%.
As for `Cc1ncc(CNc2cnccc2CO)s1`, the cytotoxicity at 10 µM was -24.7%.
Take `C[S+]([O-])CCCNCc1cc(F)ccc1Br` (configuration not stated): the cytotoxicity at 10 µM is 0.732%.
For `Cc1cc(C(=O)NCC(=O)NC(c2ncccc2C)C(C)C)c(C)o1` (configuration not stated), the cytotoxicity at 10 µM was -9.6%.
The value for `Cn1cnc(S(=O)(=O)N2CCSC3(CCCCC3)C2)c1` was -5.95%; that for `Cc1nc(C(=O)Nc2cc(N3CCNC3=O)ccc2Cl)cs1` was -1.33%; that for `O=C(c1cccnc1-n1cncn1)N1CCc2ccccc2C1` was -13.9%.
Take `Cc1nsc(N2CCCN(c3nc(C4CC4)ns3)CC2)n1`: the cytotoxicity at 10 µM is -11.5%.
With `CCCn1ncc(C(=O)N2CCN(C3CCCC3)CC2)c1C`, the cytotoxicity at 10 µM is -151%.
For `CC(=O)N1CCCC(C(=O)NCCc2nc(Cc3ccccc3)no2)C1` (configuration not stated), the cytotoxicity at 10 µM was 3.81%.
With `CCn1c(N)nc2cc(C(=O)N3CCN(c4nccs4)CC3)cnc21`, the cytotoxicity at 10 µM is -17.2%.
The result for `CN(Cc1noc2c1CCCC2)C(=O)Nc1cccc(S(N)(=O)=O)c1` reads -4.32%; that for `Cc1ccoc1C(=O)N1CCC(n2cc(CO)nn2)CC1`, -1.52%; that for `CN1CC(C(=O)N(C)Cc2cc(-c3cccnc3)no2)NC1=O` (configuration not stated), -3.08%.
Take `CC(CO)Nc1ccc(-c2nc(Cc3ccc(F)cc3)no2)cn1` (configuration not stated): the cytotoxicity at 10 µM was -11.9%.
The value for `CNc1nc2c(c(C(=O)N3CCCC3)n1)CN(C(=O)c1cccs1)CC2` was -112%; that for `CCC1(CO)CCCN(C(=O)c2cc(COc3ccccc3F)[nH]n2)C1` (configuration not stated) was 20.8%; that for `CC1CCCN(Cc2cccc(C(=O)Nc3nccs3)c2)C1` (configuration not stated) was -5.68%.
For the compound `CCc1nc(Cn2nc(C3CCNCC3)n(-c3ccccc3)c2=O)cs1`, the cytotoxicity at 10 µM was -1.22%.
The value for `Cc1nc(N(C)C)nc(NCCc2c[nH]cn2)c1C` was 3.12%; that for `O=C(NC1CC(=O)N(C2Cc3ccccc3C2)C1)c1csnn1` (configuration not stated) was 2.96%.
`COCc1ccc(C(=O)N2CCN(CC3CC3)[C@@H]3CS(=O)(=O)C[C@@H]32)o1`: the cytotoxicity at 10 µM is -15.5%.
The result for `CC(C(=O)O)N1CC2(CCC1=O)CCN(CCSc1ccccc1)CC2` (configuration not stated) reads 2.57%; that for `O=C(CN1CCN(c2ncccn2)[C@@H]2CS(=O)(=O)C[C@@H]21)N1CCCCC1`, -6.82%.
For `COc1cccc(NC(=O)c2cc3c([nH]c2=O)CCCC3=O)c1`, the cytotoxicity at 10 µM is -3.35%.
`CCCn1ncc(C(=O)N2CCCC(OCc3ccccn3)C2)c1C` (configuration not stated): the cytotoxicity at 10 µM is -0.2%.
For `CC(=O)c1cc(CC(=O)NCc2ccc(F)cc2)cs1`, the cytotoxicity at 10 µM was -18.7%.
Consider `Cc1nccn1CCC1CCCCN1Cc1ccc(N(C)C)nc1` (configuration not stated), for which the cytotoxicity at 10 µM was found to be 21.3%.
Regarding `Cc1[nH]c(=O)[nH]c(=O)c1CN1CCCC(CCc2ccccc2)C1` (configuration not stated), the cytotoxicity at 10 µM was -11.4%.
`CC(C)(C)c1nc(CN2CCCC2Cn2cncn2)no1` (configuration not stated): the cytotoxicity at 10 µM came out at 1.93%.
The result for `Cc1nn(C)c(C)c1C1CCCN1C(=O)CCc1ccco1` (configuration not stated) reads -21.5%.
With `Cc1nc2ccnn2c(C)c1CCC(=O)N1CCN2CCCCC2C1` (configuration not stated), the cytotoxicity at 10 µM was -8.82%.
For the compound `CC(C)(C)c1ncc(C(=O)NCCNc2ncccn2)s1`, the cytotoxicity at 10 µM is -1.62%.
`Cc1nn(C)c(Cl)c1C1CCCN1C(=O)c1cccc(C#N)c1` (configuration not stated): the cytotoxicity at 10 µM is -22%.
The result for `CC(CO)NC(=O)Nc1ccc(S(C)(=O)=O)nc1` (configuration not stated) reads -10.2%; that for `CC(=O)NCC1CCN(C(=O)CCOc2ccc(C(C)C)cc2)CC1`, -11.6%; that for `Cn1cc(C2CCCN2Cc2csc(-c3ccccc3)n2)cn1` (configuration not stated), -2.48%.
On to `CN1CCOC(CNCc2ccc(OCc3ccccn3)cc2)C1` (configuration not stated), for which the cytotoxicity at 10 µM is -13.4%.
The result for `CC(C)c1nc(CN2CCOC(Cn3cccn3)C2)no1` (configuration not stated) reads -9.43%.
In the case of `Cc1cccc(N2CCN(C(=O)NC(C)c3nncn3C)CC2)c1` (configuration not stated), the cytotoxicity at 10 µM is -6.13%.
On to `COCCOc1ncccc1C(=O)N1CCCCC1c1nccs1` (configuration not stated), for which the cytotoxicity at 10 µM was -11.5%.
Take `COc1ccc(F)cc1C(=O)N1CCCC(CNS(C)(=O)=O)C1` (configuration not stated): the cytotoxicity at 10 µM is -20%.
The result for `O=C(NCCn1ccnc1)N1CCN(Cc2ccco2)CC1` reads 3.94%; that for `OC1(CN2CCOC(Cn3cccn3)C2)CCCCC1` (configuration not stated), -6.11%; that for `Cc1cnn(CC2CCCN2C(=O)c2cc(C)nc3[nH]nc(C)c23)c1` (configuration not stated), -12.4%.
The result for `COc1ccc(CN2CCCCC2Cn2nc(C)nc2C)cc1F` (configuration not stated) reads -15%; that for `c1ccc(-n2cc(CN3CCCC(Cn4cncn4)C3)nn2)cc1` (configuration not stated), 1.52%; that for `Cc1cccc(C)c1NC(=O)CCNC(=O)c1ccoc1`, 3.03%.
Take `CCc1[nH]ncc1C(=O)N1CCCN(Cc2cnn(C)c2)CC1`: the cytotoxicity at 10 µM worked out at 1.71%.
`CCO[C@@H]1C[C@H]2CN(Cc3ccc(C)o3)CCN2C1`: the cytotoxicity at 10 µM is -149%.
Regarding `Cc1ccc(CN2C[C@@H](N(C)C)[C@H]3OCCC[C@H]32)o1`, the cytotoxicity at 10 µM was -136%.
The result for `Cn1ccnc1CN1CCC(F)(F)C2(CCN(c3cnccn3)C2)C1` (configuration not stated) reads 16.4%; that for `COC1COC2(CCN(Cc3ccc4c(c3)OCO4)CC2)C1` (configuration not stated), 0.729%.
`O=C(Nc1cnccn1)[C@@H]1C[C@H]2OCC[C@H]2N(Cc2ccsc2)C1`: the cytotoxicity at 10 µM was -2.31%.
The value for `Cc1cnc(N2CCC3(CCCCN3C)C2)nc1` (configuration not stated) was 3.29%; that for `Cc1ncsc1CN1C[C@H](OCC(C)C)[C@H]2OCCC[C@H]21` was -140%; that for `c1cnc(NCc2cncc3c2CCN(Cc2cccs2)C3)nc1` was 7.33%.
With `Cc1ccc(N2CCCC3(COCCN(c4ncccn4)C3)C2)nn1` (configuration not stated), the cytotoxicity at 10 µM is -131%.
The value for `CC(C)NC(=O)c1ccc2nnc(C3CN(C)CCN3C)n2c1` (configuration not stated) was -139%; that for `c1ccc(CN2Cc3nccn3CC(Cn3cncn3)C2)nc1` (configuration not stated) was -141%.
With `O=C1CCCC2=Nc3nonc3NC(c3ccc(F)cc3F)C12` (configuration not stated), the cytotoxicity at 10 µM is 2.43%.

These data come from ChEMBL document CHEMBL4513216, “Probing the Open Global Health Chemical Diversity Library for Multistage-Active Starting Points for Next-Generation Antimalarials” (ACS Infect Dis, 2020).
